# Assay outcomes (PubChem BioAssay)
# An excerpt weighted towards active compounds, which were near 3.7% of everything screened.
# ROMK mod = human ROMK K+ channel modulation, primary screen | B-score at 10 µM | Tet-inducible ROMK, thallium flux fluorescence; actives lie on both sides | P48048 | 130,000 compounds, 2% hits;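 active means signal ratio slope over the read window, or its plate-corrected B-score, at least 3 SD from the plate mean, either direction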;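 further: B-score of the F/F0 ratio slope over 7 to 12 s after thallium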
# Target sequence (P48048 whole entry, looked up): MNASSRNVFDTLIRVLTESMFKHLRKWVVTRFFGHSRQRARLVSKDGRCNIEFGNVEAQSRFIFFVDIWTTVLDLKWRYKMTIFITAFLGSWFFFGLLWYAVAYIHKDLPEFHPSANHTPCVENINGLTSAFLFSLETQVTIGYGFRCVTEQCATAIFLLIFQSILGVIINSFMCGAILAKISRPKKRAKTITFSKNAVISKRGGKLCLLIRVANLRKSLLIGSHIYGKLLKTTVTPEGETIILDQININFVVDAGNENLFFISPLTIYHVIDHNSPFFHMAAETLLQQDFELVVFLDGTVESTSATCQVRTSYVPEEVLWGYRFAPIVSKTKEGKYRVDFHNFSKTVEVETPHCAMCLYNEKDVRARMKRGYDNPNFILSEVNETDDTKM
# MT stabilize HCS = microtubule stabilization, imaging screen. % tubulin-high responders, % at 10 µM. 200,000 compounds, 0.83% hits. HeLa tubulin immunostaining HCS, 24 h; share of cells brighter than vehicle mean+2SD;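 active means plate Z-score above 3 for both tubulin-high and condensed-nucleus cell shares, with cell loss under 80%, at 10 µM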;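 further: anti alpha tubulin signal scored within the nucleus-defined area of each cell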
# bCat nuc transl = modulators of beta-catenin nuclear translocation; 190,000 compounds, 0.3% hits; nuclear translocation activity, % at 5 µM; HeLa beta-catenin nuclear translocation, immunofluorescence imaging;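 active means nuclear translocation activity above 50% at 5 µM, with a well cell count of 50 or more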;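 further: per-cell ratio of nuclear to cytoplasmic median beta-catenin stain intensity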
#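 Technique: fluorescence imaging of beta-catenin antibody stain plus DAPI / Material: human HeLa cell line / Incubation: compound treatment 24 h, 37°C, 5% CO2 / Read-out basis: % activation of per-cell nuclear versus cytoplasmic median beta-catenin signal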
# Redox H2O2 prof = compounds producing H2O2 with reducing agent – biochemical, NIH compound library profiling, artefact control for MLSCN library redox annotation, primary screen; DTT-dependent redox cycling H2O2, phenol red/HRP absorbance; 100% = 100 µM peroxide control, 0% = buffer; activation, % at 10 µM; 200,000 compounds, 0.03% hits;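 active means activation of at least 50% relative to the plate's high and low controls in the primary single-dose screen; inactive means activation below 50%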;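 further: compound incubated with DTT at 0.8 mM final as the reducing agent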
# KCC2 mod = modulators of human KCC2 chloride dependent transport; Q9H2X9; KCC2 cells, thallium flux FluoZin-2 fluorescence; B-score of Tl+ flux slope (higher = more flux/activation; lower = inhibition) at 10 µM; 190,000 compounds, 2.2% hits; AID 1456;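 active means thallium flux slope and its plate-corrected score both differing from the plate sample mean at a set confidence after two filtering rounds, in either direction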;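 further: slope of fluorescence scaled to starting intensity during 10 to 20 s after thallium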
# Numbers stand for hits; 0 = inactive; - = no result given.
SMILES,ROMK mod,MT stabilize HCS,bCat nuc transl,Redox H2O2 prof,KCC2 mod
CCOc1cc(/C=C(/C#N)C(=O)Nc2ccc(O)cc2)cc(Br)c1O,-,0,62,0,-
CCS(=O)(=O)Nc1ccc2[nH]c(=O)[nH]c2c1,0,0,0,0,0
COc1ccccc1CNC(=O)/C=C/c1ccc(S(=O)(=O)N2CCOCC2)cc1,0,0,0,0,0
CCOc1cc(-c2cc(-c3ccc(C)o3)nc(N)c2C#N)ccc1O,0,0,54.9,0,-
Cc1ccc(S(=O)(=O)NCCc2cccs2)cc1,-,-,0,-,0
COc1ccc(-n2c(SCc3cn4c(C)cccc4n3)nc3ccccc3c2=O)cc1OC,0,0,0,0,0
COc1ccc(OC)c(CC(NC(C)=O)C(=O)NC2CCN(c3c(Cc4ccccc4)c(C)nc4ncnn34)CC2)c1 (configuration not stated),0,0,0,0,0
O=C(NCc1ccc2c(c1)OCO2)c1cc([N+](=O)[O-])ccc1N1CCCCC1,0,16,107,0,0
COc1ccc(S(=O)(=O)N2CCC(C(=O)N3CCc4ccccc4C3)CC2)cc1,-,0,-,0,-4
CC(C)NC(=S)NC(=O)c1ccc(Cl)cc1Cl,-,0,0,0,28.9
O=C(NCc1cccs1)C1CC(c2ccc(Cl)cc2)=NO1 (configuration not stated),0,0,0,0,0
COCCCn1c(=O)c2ccccc2c2ccccc2c1=O,0,0,-,0,-
COCCN1C(=O)/C(=C/c2ccc(N3CCCC3)cc2C)SC1=S,-,0,0,0,-5.4
Cc1cccc(OCC(=O)NC(=S)N2CCCc3ccccc32)c1,0,0,0,0,23.3
COc1ccc(-c2noc(-c3ccoc3C)n2)cc1,0,10.5,0,0,0
COc1ccc(C(=O)n2c(-c3ccco3)nc3ccccc32)cc1,0,23.5,74.6,0,-
COC(=O)Nc1nc2ccc(C(=O)c3ccc(F)cc3)cc2[nH]1,-,-,66,-,0
COc1ccc([N+](=O)[O-])cc1COc1cc(C)cc2oc(=O)cc(-c3ccccc3)c12,-,18,0,0,-
Cc1ccc(C)c(NC2=C(Cl)C(=O)OC2OC(C)C)c1 (configuration not stated),0,0,0,0,-
COC(=O)c1sccc1NC(=O)Nc1cc(C)ccc1C,-,0,0,0,-
COc1ccc2c(c1)sc(N)[n+]2Cc1cc(C)cc2cccnc12,-,15.5,113.5,0,0
CCOC(=O)CSc1cccc2cccnc12,-,0,0,0,15
COc1ccc2nc(NCc3ccccc3)[nH]c2c1,-,43,0,0,-
O=c1c2c3c(sc2[nH]c(=S)n1Cc1ccco1)CCC3,-5.52,-,0,-,77.6
O=C(COc1ccc(Cl)cc1Cl)NC(=S)N1CCCc2ccccc21,0,0,0,0,20.7
SMILES,ROMK mod,MT stabilize HCS,bCat nuc transl,Redox H2O2 prof,KCC2 mod
COc1ccc(CCNCC(=O)Nc2ccccc2C(F)(F)F)cc1,0,0,0,0,0
CCOC(=O)N1CCN(c2c(NCc3cccs3)c(=O)c2=O)CC1,-,20,-,0,0
CCC/C(O)=C1\C(=O)CC(c2ccccc2)CC1=NCCc1c(C)[nH]c2ccccc12 (configuration not stated),0,0,0,0,0
Cc1cccc(NC(=O)COC(=O)CCc2ccc(S(=O)(=O)N3CCOCC3)cc2)c1C,0,0,0,0,0
Cc1cc(C(F)(F)F)c2c(=O)[nH]c(=O)n(Cc3ccccc3)c2n1,-,0,0,0,-4.33
Cc1cccc(Nc2nnc(-c3ccc(C(=O)N4C[C@H]5C[C@H](C4)c4cccc(=O)n4C5)cc3)c3ccccc23)c1,-,0,0,0,0
CCN(CC)CCCNCC(=O)Nc1ccc2c(c1)CCC2,0,0,0,0,0
Cc1ccc(CNC(=O)CSc2nc3ccsc3c(=O)n2Cc2ccc(C(=O)O)cc2)cc1,0,0,0,0,0
N#C/C(=C1\CCCN1)c1nc2ccccc2c(=O)[nH]1,0,0,0,0,-
COC(=O)c1c(NS(C)(=O)=O)sc2c1CCCC2,0,0,-,0,0
CNC1=CC(=O)CC(c2ccccc2)C1 (configuration not stated),0,0,0,0,0
C=C(C)c1cccc(C(C)(C)NC(=O)N2CCCC(C(N)=O)C2)c1 (configuration not stated),-,0,-,0,0
Cn1c(CS/C(N)=N/N=C/c2ccccc2)c(Br)c(=O)n1-c1ccccc1,0,0,0,0,0
CCOC(=O)N1CCC(=NNC(=O)c2ccccc2F)CC1,0,0,0,0,0
CCCCCNC1=CC(=O)CC(c2ccccc2)C1 (configuration not stated),-,47,-,0,0
O=C1NC(c2ccccc2Cl)Nc2ccccc21 (configuration not stated),0,27.1,0,0,-
COc1ccc(Nc2nc(-c3c(C)nc4ncccn34)cs2)cc1,3.1,14,56,0,0
O=C(Nc1ncc(Cc2ccc(SC(F)F)cc2)s1)c1ccccc1,0,34,0,0,0
CCCCOC(=O)c1ccc(NC(=S)NC(=O)c2c(Br)c(C)nn2C)cc1,-,0,0,0,29
O=C(Cc1ccc(Cl)cc1)N/N=C/c1ccncc1,0,0,0,0,-
COc1ccc(CNC(=O)COC(=O)c2ccccn2)cc1,0,0,0,0,0
CCOc1ccc2nc(-c3ccccc3)[nH]c2c1,0,42.5,78.1,0,-
Cc1ccc2nc(SCC(=O)Nc3cc(C(F)(F)F)ccc3N3CCOCC3)[nH]c2c1,0,22,-,0,0
COCCN(C(=S)Nc1ccc(OC)cc1)C1CCN(C(C)=O)CC1,0,0,0,0,0
COc1ccc(C2C(C#N)=C(N)Oc3cc(O)ccc32)cc1OC (configuration not stated),0,0,0,0,0
SMILES,ROMK mod,MT stabilize HCS,bCat nuc transl,Redox H2O2 prof,KCC2 mod
CS(=O)(=O)N1CCN=C1SCc1ccc([N+](=O)[O-])cc1,0,0,0,0,0
CCCOC(=O)c1cc(NC(=O)/C=C/c2ccccc2)ccc1O,0,0,0,0,-
Cc1oc2c(O)c(O)ccc2c(=O)c1-c1cnn(-c2ccccc2)c1,0,0,0,0,0
O=C(Nc1ccccc1O)/C(=C\c1ccccc1)NC(=O)c1ccccc1,0,0,0,0,0
Cc1ccc(/C=N/NC(=O)CCn2nc(C)cc2C)c(C)c1,-,27,0,0,0
Cc1cccc(CSc2cccc3cccnc23)c1,-,0,-,0,19
CC1=Nc2cc(C(=O)O)ccc2Sc2ccc(C)cc21,0,0,0,0,0
O=C(c1ccc(F)cc1)n1c(NCc2ccccc2)n[nH]c1=S,0,0,0,0,0
c1ccc(CNc2nc3ccccc3[nH]2)cc1,-,0,0,0,0
